Experimental data taken from ChEMBL document CHEMBL4118256, “Second Generation of Mannich Base-Type Derivatives with in Vivo Activity against Trypanosoma cruzi” (J Med Chem, 2018).
Active and inactive are the calls of the source. The calls are words filed in the database; no cut-off is given here.

Key:
[1] = system: Trypanosoma cruzi; assay: Trypanocidal activity against Trypanosoma cruzi IRHOD/CO/2008/SN3 DTU 1 epimastigotes after 48 hrs by resazurin dye based assay; format: functional, organism-based; conditions: IRHOD/CO/2008/SN3 DTU 1, 48 h
Method in brief: (§1)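 Exponential-phase epimastigotes were seeded at 5×10^5 mL^-1 with compounds at 100–0.2 µM (DMSO 0.01% v/v) at 28 °C. After 48 h, resazurin was added for another 24 h. SDS was then added and absorbance read at 570 and 600 nm.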

[2] = system: Trypanosoma cruzi; assay: Trypanocidal activity against Trypanosoma cruzi TINF/CH/1956/Tulahuen DTU 6 epimastigotes after 48 hrs by resazurin dye based assay; format: functional, organism-based; conditions: TINF/CH/1956/Tulahuen DTU 6, 48 h; method in brief: as §1
[3] = system: Vero; assay: Cytotoxicity against African green monkey Vero cells assessed as reduction in cell viability after 72 hrs by resazurin dye based assay; conditions: Chlorocebus sabaeus
Method in brief: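 Vero monkey kidney cells grown at 37 °C, 5 % CO2, in RPMI with 10 % heat-inactivated FBS. Seeded at 1.25 × 10^4 mL-1 with compound at 1000 to 1 µM (DMSO 0.01 % v/v). After 48 h, resazurin added for a further 24 h, then SDS. Absorbance read at 570/600 nm. IC50 from triplicates in four separate determinations.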

[4] = Selectivity index, ratio of IC50 for African green monkey Vero cells to IC50 for Trypanosoma cruzi MHOM/Pe/2011/Arequipa DTU 5 epimastigotes; format: toxicity; conditions: read-out: Ratio IC50
Method in brief: (§2)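 SI is Vero IC50 divided by the IC50 for the stated parasite form. For Vero cytotoxicity, cells were seeded at 1.25×10^4 mL^-1 with compounds at 1000–1 µM, incubated 48 h, then given resazurin for a further 24 h (72 h total), with absorbance read at 570/600 nm. Triplicate, four determinations.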

[5] = system: Trypanosoma cruzi; assay: Trypanocidal activity against Trypanosoma cruzi MHOM/Pe/2011/Arequipa DTU 5 trypamastigotes derived from infected Balb/c albino mouse after 24 hrs by resazurin dye based assay; format: functional, organism-based; conditions: MHOM/Pe/2011/Arequipa DTU 5, 24 h
Method in brief: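 Bloodstream trypomastigotes taken from mice at peak parasitaemia were seeded at 2×10^6 mL^-1 in RPMI with 10% FBS. Compounds were added at 50–0.2 µM and incubated 24 h at 37 °C, 5% CO2, then with resazurin for 4 h. SDS was added and absorbance read at 570/600 nm. IC50 was fitted; triplicate, four separate determinations.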

[6] = Selectivity index, ratio of IC50 for African green monkey Vero cells to IC50 for Trypanosoma cruzi MHOM/Pe/2011/Arequipa DTU 5 trypamastigotes derived from infected Balb/c albino mouse; format: toxicity; conditions: read-out: Ratio IC50; method in brief: as §2
[7] = Selectivity index, ratio of IC50 for African green monkey Vero cells to IC50 for Trypanosoma cruzi IRHOD/CO/2008/SN3 DTU 1 amastigotes infected in African green monkey Vero cells; format: toxicity; conditions: read-out: Ratio IC50; method in brief: as §2
[8] = Selectivity index, ratio of IC50 for African green monkey Vero cells to IC50 for Trypanosoma cruzi TINF/CH/1956/Tulahuen DTU 6 amastigotes infected in African green monkey Vero cells; format: toxicity; conditions: read-out: Ratio IC50; method in brief: as §2
[9] = system: Trypanosoma cruzi; assay: Trypanocidal activity against Trypanosoma cruzi MHOM/Pe/2011/Arequipa DTU 5 amastigotes infected in African green monkey Vero cells assessed as infected cells at 50 uM after 72 hrs by Giemsa-staining based microscopic assay relative to control; format: functional
Method in brief: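 Infected Vero cell cultures were exposed for 72 h to a range of concentrations. Infected cells were counted microscopically on Giemsa-stained preparations and expressed relative to infected untreated controls. Values are means of three separate determinations; IC50 was derived by curve fitting.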

[10] = system: Mus musculus; assay: Toxicity in Balb/c mouse assessed as reduction in body mass at […], po once daily for 5 consecutive days starting from day 75 post infection relative to control; format: organism-based; parameters: scale not given: the % may be the effect or the level left; conditions: in vivo
Method in brief: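 Infected female BALB/c mice, six per group, received oral doses of 20 mg·kg^-1/day for 5 consecutive days (total 100 mg·kg^-1) in 5% DMSO/0.5% HPMC vehicle, from day 10 or day 75 pi. Body mass and deaths were monitored during and after treatment.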

[11] = system: Trypanosoma cruzi; assay: Antitrypanosomal activity against Trypanosoma cruzi MHOM/Pe/2011/Arequipa DTU 5 trypamastigotes infected in Balb/c mouse assessed as reduction in Ig-G level in serum at 100 mg/kg, po once daily for 5 consecutive days starting from day 75 post infection measured on day 81 post infection by ELISA; format: functional, organism-based
[12] = system: Trypanosoma cruzi; assay: Antitrypanosomal activity against Trypanosoma cruzi MHOM/Pe/2011/Arequipa DTU 5 trypamastigotes infected in Balb/c mouse assessed as reduction in splenomegaly at 100 mg/kg, po once daily for 5 consecutive days starting from day 10 post infection measured on day 127 post infection relative to control; format: functional; parameters: scale not given: the % may be the effect or the level left
[13] = system: Mus musculus; assay: (§3) Cardiotoxicity in Balb/c mouse infected with Trypanosoma cruzi MHOM/Pe/2011/Arequipa DTU 5 trypamastigotes assessed as change in serum LDH level at 100 mg/kg, po once daily for 5 consecutive days starting from day 10 post infection measured on day 127 post infection by biochemical analysis relative to control; format: toxicity, organism-based; conditions: in vivo
[14] = system: Mus musculus; assay: as §3, with “Hepatotoxicity” for “Cardiotoxicity”, “alkaline phosphatase” for “serum LDH”; format: toxicity, organism-based; conditions: in vivo
[15] = system: Trypanosoma cruzi; assay: Antitrypanosomal activity against Trypanosoma cruzi MHOM/Pe/2011/Arequipa DTU 5 epimastigotes assessed as effect on parasite glycolytic pathway by measuring reduction in pyruvate excretion at IC25 after 72 hrs by 1H NMR method; format: functional, organism-based
Method in brief: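 Arequipa epimastigotes exposed at IC25 for 72 h alongside an untreated control. Excreted catabolites were analysed by 1H NMR, and each peak is reported as % variation versus the control. Three separate determinations.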

[16] = system: Trypanosoma cruzi; assay: Induction of mitochondrial membrane potential disruption in Trypanosoma cruzi MHOM/Pe/2011/Arequipa DTU 5 epimastigotes assessed as inhibition of DNA replication and RNA synthesis at IC25 after 72 hrs by acridine orange staining based flow cytometry relative to control; format: functional
Method in brief: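 Arequipa epimastigotes were exposed for 72 h at IC25. DNA/RNA content was measured as acridine orange fluorescence by flow cytometry and compared with untreated control.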

[17] = target: T1, Superoxide dismutase (Trypanosoma cruzi (strain CL Brener), UniProt Q4DCQ3); assay: Inhibition of Trypanosoma cruzi MHOM/Pe/2011/Arequipa DTU 5 epimastigotes Fe-SOD by UV-Visible spectrophotometric method
T1 sequence (Q4DCQ3 whole entry): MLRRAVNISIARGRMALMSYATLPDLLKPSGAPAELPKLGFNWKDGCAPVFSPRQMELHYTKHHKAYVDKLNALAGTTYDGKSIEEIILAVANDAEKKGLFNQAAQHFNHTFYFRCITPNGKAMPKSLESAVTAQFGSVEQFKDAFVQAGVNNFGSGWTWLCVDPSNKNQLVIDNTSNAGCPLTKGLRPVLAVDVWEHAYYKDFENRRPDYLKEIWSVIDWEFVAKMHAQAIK
Method in brief: (§4)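 SOD activity of parasite Fe-SOD and human CuZn-SOD was measured spectrophotometrically by the Beyer and Fridovich method, with compounds at 1–100 µM. Values are averages of three rate determinations; IC50 was obtained by linear regression and differences were tested by Newman-Keuls.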

[18] = target: T2, Superoxide dismutase (Trypanosoma cruzi (strain CL Brener)) (UniProt Q4DCQ3); assay: Inhibition of Trypanosoma cruzi MHOM/Pe/2011/Arequipa DTU 5 epimastigotes Fe-SOD at 50 uM by UV-Visible spectrophotometric method relative to control; method in brief: as §4
T2 sequence (whole entry): T1 sequence (Q4DCQ3 whole entry)

## COc1ccc(C(=O)CCN2CCN(c3ccc(Cl)cc3)CC2)cc1
[1]
  IC50: 6.3 µM
[2]
  IC50: 7.3 µM
[3]
  IC50: 300 µM
[4]
  selectivity ratio: 31.5
[5]
  IC50: 3.4 µM
[6]
  selectivity ratio: 89.6
[7]
  selectivity ratio: 51.5
[8]
  selectivity ratio: 78.7
[9]
  Activity: 15%
[10]
  Activity: > 10%
[11]
  Activity: inactive
[12]
  Activity: 52%
[13]
  Activity: < 10%
[14]
  Activity: < 10%
[15]
  Activity: inactive
[16]
  inhibition (INH): 18%
[17]
  IC50: 6.5 µM
[18]
  inhibition: 100%

## O=C(Cn1ccnc1[N+](=O)[O-])NCc1ccccc1 [BENZNIDAZOLE]
[2]
  IC50: 19.7 µM
[3]
  IC50: 23.2 µM
[5]
  IC50: 12.4 µM
[9]
  Activity: 20%
[16]
  inhibition (INH): 22.4%

## COc1ccc(C(=O)CCN2CCN(c3ccc(F)cc3)CC2)cc1
[1]
  IC50: 2 µM
[2]
  IC50: 1.8 µM
[3]
  IC50: 55 µM
[4]
  selectivity ratio: 40.2
[5]
  IC50: 1.1 µM
[6]
  selectivity ratio: 49.1
[7]
  selectivity ratio: 17.6
[8]
  selectivity ratio: 34.6
[9]
  Activity: 7%
[10]
  Activity: > 10%
[11]
  Activity: inactive
[12]
  Activity: Active
[13]
  Activity: < 10%
[14]
  Activity: < 10%
[15]
  Activity: Active
[16]
  inhibition (INH): 24.6%
[17]
  IC50: 7.8 µM
[18]
  inhibition: 100%

## COc1ccc(C(=O)CCN2CCN(c3ccc([N+](=O)[O-])cc3)CC2)cc1
[1]
  IC50: 22 µM
[2]
  IC50: 37.4 µM
[3]
  IC50: 587 µM
[4]
  selectivity ratio: 18.6
[5]
  IC50: 11.7 µM
[6]
  selectivity ratio: 50.4
[7]
  selectivity ratio: 19.2
[8]
  selectivity ratio: 17.5
[9]
  Activity: 52%
[10]
  Activity: > 10%
[11]
  Activity: inactive
[12]
  Activity: Active
[13]
  Activity: < 10%
[14]
  Activity: < 10%
[15]
  Activity: inactive
[16]
  inhibition (INH): 72.9%
[17]
  IC50: 5 µM
[18]
  inhibition: 100%
